# Measured values reported in article PMC11903327 (Clinical and Translational Science, 2025).
# Read-outs that look alike come from different tables or passages of the source.
# Experiments:
# [1] = Clinical mass balance study with radiolabelled fruquintinib; format: in vivo, human; settings: single 5 mg dose in humans; inferred from metabolic profile
# [2] = healthy subjects, cited from earlier work
# [3] = Biopharmaceutical classification system; format: physicochemical; settings: based on low aqueous solubility and high in vitro permeability
# [4] = format: in vivo, human; settings: for CL/F: arithmetic mean (SD)
# Summary of the method: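 Healthy nonsmoking adults aged 18–55, BMI 18–29 kg/m2. Randomized fed/fasted crossover: single 5 mg oral dose fasted or 30 min after a high-fat breakfast (~800–1000 kcal, 50% fat), with ≥14-day washout. Period 3: rabeprazole 40 mg QD with breakfast for 6 days, then fasted 1 h before dosing. Plasma sampled pre-dose to 168 h, LC-MS/MS (1.00–750 ng/mL). Noncompartmental PK; mixed-effects geometric LSM ratios, 90% CIs.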
# [5] = format: in vivo, human
# pKa = format: physicochemical
# [6] = system: colorectal adenocarcinoma‐2 cell; settings: colorectal adenocarcinoma-2 cells; cited from earlier work
# [7] = Phase 1 dose-escalation study, QD dosing; cited from earlier work
# [8] = healthy Chinese subjects, fruquintinib 4 mg, cited from earlier work
# [9] = In vitro aqueous solubility in buffer systems across pH 1 to 6.8; format: physicochemical; settings: 37 °C, thermodynamic from solid
# [10] = ref Takeda data on file, cited from earlier work
# [11] = single oral radiolabeled fruquintinib 5 mg; cited from earlier work
# [12] = clinical dose of 5 mg; cited from earlier work
structure (smiles),measurement,setting,value
CNC(=O)c1c(C)oc2cc(Oc3ncnc4cc(OC)c(OC)cc34)ccc12 [Fruquintinib],fraction of the dose absorbed,[1],> 85%
same,change in fruquintinib exposure,[2]; coadministration with a CYP3A inducer,decreased
same,change in fruquintinib AUC or Cmax,[2]; coadministration with a CYP3A inhibitor,no clinically meaningful change
same,biopharmaceutical classification system (BCS) class,[3],class 2
same,time after dosing at which peak concentrations were achieved,"[4]; fruquintinib 5 mg oral, under fed and fasted conditions",approximately 4 h
same,effects of food or rabeprazole on fruquintinib PK,"[4]; healthy subjects, fruquintinib 5 mg",No clinically relevant effects
same,Tmax,"[4]; human, plasma, oral",0.5 h
same,Tmax,"[4]; human, plasma, po, 5 mg",4 h
same,CL/F,"[4]; single oral fruquintinib 5 mg + rabeprazole 40 mg, fasted",15.6 (4.59) mL/min
same,CL/F,"[4]; single oral fruquintinib 5 mg, fasted (reference)",17.1 (5.22) mL/min
same,CL/F,"[4]; single oral fruquintinib 5 mg, fed (high-fat meal)",16.3 (4.32) mL/min
same,Tmax,"[4]; single oral fruquintinib 5 mg, fed (high-fat meal), median (minimum–maximum)",4.00 (2.00–6.00) h
same,relation of AEs to fruquintinib,[5]; all five AEs,not related
same,severity of AEs,[5]; all five AEs,mild
same,subjects reporting AEs,"[5]; four of 14 subjects, five AEs, all treatment periods",29%
same,"changes in chemistry, hematology, urinalysis and coagulation laboratory test results",[5]; over time during the study,no clinically significant changes
same,tolerability,[5]; with or without food or with rabeprazole,well tolerated
same,pKa,pKa,2.78
same,apical-to-basolateral apparent permeability,[6],3e-05 cm/s
same,efflux ratio,[6],~1
same,maximum-tolerated dose,[7],4 mg
same,effect of a high-fat meal on the PK of fruquintinib,[8],no clinically significant effect
same,least squares GMR (90% CI) for AUC0-inf,[8]; high-fat meal vs fasted,97.2% (94.0%–100.4%)
same,least squares GMR (90% CI) for Cmax,[8]; high-fat meal vs fasted,82.9% (76.7%–89.5%)
same,solubility at 48 h,"[9]; pH 1, simulated gastric fluid",130 µg/mL
same,solubility at 48 h,"[9]; pH 4.5, aqueous buffer",0.9 µg/mL
same,solubility at 48 h,"[9]; pH 6.8, aqueous buffer",0.9 µg/mL
same,time stable in simulated gastric fluids,[10]; simulated gastric fluids,at least 1 h
same,time stable in simulated intestinal fluids,[10]; simulated intestinal fluids,at least 3 h
same,dose recovered in feces,[11],30%
same,"unchanged fruquintinib in feces, of the administered dose",[11],5.34%
same,"unchanged fruquintinib in urine, of the administered dose",[11],0.50%
CNC(=O)c1ccccc1Sc1ccc2c(/C=C/c3ccccn3)n[nH]c2c1 [axitinib],DDI (based on AUC) when combined with rabeprazole,[12],no clinically meaningful DDI
same,food effect,[12],no clinically meaningful food effect
